Results on two molecules are retold here after ChEMBL document CHEMBL4270616, “Asymmetrical meta-methoxylated diarylpentanoids: Rational design, synthesis and anti-cancer evaluation in-vitro” (Eur J Med Chem, 2018).

The subject of one experiment is NHDF. The experiment can be described thus: Cytotoxicity against NHDF after 72 hrs by MTT assay. Format: cell-based. The note with it: Homo sapiens. In a few lines: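 NHDF grown in DMEM with 5% FBS at 37°C, 5% CO2. Seeded at 1500-5000 cells/well, 24 h, then compound added in DMSO-containing medium (final DMSO 0.1%) for 72 h. MTT (5 mg/mL in medium) added for 4 h at 37°C, formazan dissolved in DMSO, absorbance read at 570 nm.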
For orientation: Tetrazolium assays rely on reduction of a dye to a coloured formazan, in cell work by metabolically active cells.

The test system of the next experiment is A549. The experiment can be described thus: Cytotoxicity against human A549 cells assessed as inhibition of cell proliferation at 20 uM after 72 hrs by MTT assay relative to control. The note with it: A549, 72 h. The experiment is classed as functional. In a few lines: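 Single-concentration screen at 20 μM with 72 h exposure in DMEM with 10% FBS, final DMSO 0.1%. Read-out was MTT (5 mg/mL, 4 h, 37°C), DMSO solubilisation and absorbance at 570 nm, expressed as percent inhibition. Lines reaching a threshold percentage went on to IC50 determination.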

In experiment [1] the test system is SW-620. The experiment can be described thus: Cell cycle arrest in human SW620 cells assessed as accumulation at G2/M phase at 2.5 uM after 24 hrs by propidium iodide staining based flow cytometry (reference value: 19%). The experiment is classed as functional. (In flow cytometry, cells or beads pass a laser one at a time.)
Experiment [2] concerns SW-620. The experiment can be described thus: Induction of apoptosis in human SW620 cells assessed as live cells at 10 uM after 24 hrs by Annexin V-FITC/propidium iodide staining based flow cytometry (reference value: 97.03%). Format: functional.
For experiment [3], the system named is SW-620. In words: Induction of apoptosis in human SW620 cells assessed as early apoptotic cells at 10 uM after 24 hrs by Annexin V-FITC/propidium iodide staining based flow cytometry (reference value: 2.35%). Format: functional.
Experiment [4] deals with SW-620. The experiment can be described thus: Induction of apoptosis in human SW620 cells assessed as late apoptotic cells at 10 uM after 24 hrs by Annexin V-FITC/propidium iodide staining based flow cytometry (reference value: 0.43%). The experiment is classed as functional.
The subject of experiment [5] is SW-620. The experiment can be described thus: Induction of apoptosis in human SW620 cells assessed as live cells at 1.25 uM after 48 hrs by Annexin V-FITC/propidium iodide staining based flow cytometry (reference value: 96.26%). Format: functional.
Experiment [6] concerns SW-620. The experiment can be described thus: Induction of apoptosis in human SW620 cells assessed as late apoptotic cells at 5 uM after 48 hrs by Annexin V-FITC/propidium iodide staining based flow cytometry (reference value: 0.2%). The experiment is classed as functional.
Experiment [7] relates to SW-620. In words: Induction of apoptosis in human SW620 cells assessed as live cells at 10 uM after 48 hrs by Annexin V-FITC/propidium iodide staining based flow cytometry (reference value: 96.26%). Format: functional.
Experiment [8] relates to SW-620. The experiment can be described thus: Induction of apoptosis in human SW620 cells assessed as necrotic cells at 10 uM after 72 hrs by Annexin V-FITC/propidium iodide staining based flow cytometry (reference value: 0.27%). Format: functional.

Each structure is given as a SMILES string. pIC50: −log10 of the molar value.

Broadly, the pIC50 is −log10 of the IC50, conventionally taken in molar units. Usually inhibition stands for the share of the control response that was lost under treatment.

Regarding `COc1ccc(/C=C2\CCC/C(=C\c3cc(OC)c(OC)c(OC)c3)C2=O)cc1OC`, the pIC50 in the experiment on NHDF is 5.24. Moreover, the inhibition at 20 µM with A549 is greater than 50%. Moreover, the Activity was 50% in the experiment with SW-620 [1]; 46.2% with SW-620 [2]; 40.33% in the experiment with SW-620 [3]; 12.66% with SW-620 [4]; 82.82% in the experiment with SW-620 [5]; 60.42% in the experiment with SW-620 [6]. The results for the Activity with SW-620 [7] and in the experiment on SW-620 [8] were 13.21% and 0.24%, respectively.

For `COc1ccc(/C=C2\CCC/C(=C\c3cccc(O)c3)C2=O)cc1OC`, in the experiment on NHDF, the pIC50 is 5.17. The inhibition at 20 µM in the experiment on A549 is greater than 50%. The Activity in the experiment on SW-620 [1] was found to be 49%; in the experiment with SW-620 [2], 50.73%; in the experiment on SW-620 [3], 42.12%; in the experiment on SW-620 [4] it was 7.42%; in the experiment on SW-620 [5] it was 94.54%; with SW-620 [6] it was 40.61%. In addition, the values for the Activity in the experiment with SW-620 [7] and in the experiment on SW-620 [8] were 17% and 0.22%, respectively.
